# From ChEMBL document CHEMBL3808298, “The combination of quinazoline and chalcone moieties leads to novel potent heterodimeric modulators of breast cancer resistance protein (BCRP/ABCG2)” (Eur J Med Chem, 2016)
# Calls of active or inactive are those of the source. No cut-off for these calls is given here.
# Legend:
# [1] = target: T1, Broad substrate specificity ATP-binding cassette transporter ABCG2 (Homo sapiens, UniProt Q9UNQ0); test: Inhibition of ABCG2 (unknown origin)
# T1 sequence (Q9UNQ0 whole entry): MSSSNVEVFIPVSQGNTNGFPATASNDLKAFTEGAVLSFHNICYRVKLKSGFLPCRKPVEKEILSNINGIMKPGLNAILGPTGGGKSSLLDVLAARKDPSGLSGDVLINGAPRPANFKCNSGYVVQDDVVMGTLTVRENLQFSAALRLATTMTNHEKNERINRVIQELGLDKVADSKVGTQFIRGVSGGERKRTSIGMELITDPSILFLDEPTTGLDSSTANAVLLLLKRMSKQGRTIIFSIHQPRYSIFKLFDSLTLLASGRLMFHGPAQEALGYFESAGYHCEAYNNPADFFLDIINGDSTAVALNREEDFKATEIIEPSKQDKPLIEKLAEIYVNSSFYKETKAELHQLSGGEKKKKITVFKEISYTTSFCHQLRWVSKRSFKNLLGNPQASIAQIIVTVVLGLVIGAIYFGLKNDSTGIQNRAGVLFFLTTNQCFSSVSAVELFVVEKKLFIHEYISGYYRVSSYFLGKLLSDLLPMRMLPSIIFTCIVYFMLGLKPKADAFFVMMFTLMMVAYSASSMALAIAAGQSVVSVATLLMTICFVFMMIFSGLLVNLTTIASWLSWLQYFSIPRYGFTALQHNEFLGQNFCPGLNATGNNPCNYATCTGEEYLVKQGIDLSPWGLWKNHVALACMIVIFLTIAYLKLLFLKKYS
# [2] = target: T1, Broad substrate specificity ATP-binding cassette transporter ABCG2; test: Inhibition of human C-terminal GFP-tagged ABCG2 expressed in MDCK2 cells assessed as SN-38-induced cytotoxicity by measuring cell viability at 0.01 to 0.1 uM after 72 hrs by MTT assay; format: cell-based; settings: mdck-ii
# In short: (§1)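 SN-38 dose-response curves in MDCK II BCRP cells (canine kidney line stably transfected with human ABCG2 C-terminally fused to GFP) and parental MDCK II wild-type cells. Modulator was present at a final 0.01 or 0.1 µM. Cells were seeded at 3 x 10³ per well, attached 6 h, then exposed 72 h. MTT was read at 570 nm minus 690 nm. Data were normalized and fitted with variable-slope sigmoidal regression.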
# [3] = Cytotoxicity against MDCK2 cells expressing human C-terminal GFP-tagged ABCG2 assessed as reduction in cell viability after 72 hrs by MTT assay; format: ADME, cell-based, Canis lupus familiaris, MDCK-II; settings: dog
# In short: (§2)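 Seeding 3 x 10³ cells/well, 6 h attachment at 37 °C, 5% CO2, then compound for 72 h. Controls: 10% DMSO (positive), medium (negative). MTT 5 mg/ml stock for 1 h; formazan in DMSO; A570, background 690 nm. Normalized to control; GI50 from variable-slope sigmoidal fit.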
# [4] = target: T1, Broad substrate specificity ATP-binding cassette transporter ABCG2; test: Induction of vanadate-sensitive ATPase activity of recombinant human ABCG2 expressed in baculovirus infected Sf9 cell membrane assessed as increase in inorganic phosphate production up to 1 uM after 20 mins by colorimetry; settings: sf9, 20 min
# In short: (§3)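 Sf9 membranes from cells infected with baculovirus carrying human wild-type ABCG2, cholesterol-loaded; protein by BCA. Buffer: 40 mM MOPS-Tris pH 7.0, 50 mM KCl, 2 mM DTT, 500 µM EGTA-Tris, 5 mM azide, 1 mM ouabain, 10 µg protein. Reaction started with 3.3 mM MgATP, 20 min at 37 °C. Basal activity with 1 mM orthovanadate; 1 µM quercetin and 1 µM Ko143 as references. Pi by molybdate/ascorbate at 880 nm against K2HPO4 standard; triplicates.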
# [5] = Cytotoxicity against MDCK2 cells assessed as reduction in cell viability after 72 hrs by MTT assay; format: cell-based, Canis lupus familiaris, MDCK-II; settings: dog; in short: as §2
# [6] = target: T2, ATP-dependent translocase ABCB1 (Homo sapiens, UniProt P08183); test: Inhibition of ABCB1 in human A2780/ADR cells incubated for 30 mins measured up to 3600 secs with time intervals of 60 secs by calcein accumulation assay; format: cell-based
# T2 sequence (P08183 whole entry): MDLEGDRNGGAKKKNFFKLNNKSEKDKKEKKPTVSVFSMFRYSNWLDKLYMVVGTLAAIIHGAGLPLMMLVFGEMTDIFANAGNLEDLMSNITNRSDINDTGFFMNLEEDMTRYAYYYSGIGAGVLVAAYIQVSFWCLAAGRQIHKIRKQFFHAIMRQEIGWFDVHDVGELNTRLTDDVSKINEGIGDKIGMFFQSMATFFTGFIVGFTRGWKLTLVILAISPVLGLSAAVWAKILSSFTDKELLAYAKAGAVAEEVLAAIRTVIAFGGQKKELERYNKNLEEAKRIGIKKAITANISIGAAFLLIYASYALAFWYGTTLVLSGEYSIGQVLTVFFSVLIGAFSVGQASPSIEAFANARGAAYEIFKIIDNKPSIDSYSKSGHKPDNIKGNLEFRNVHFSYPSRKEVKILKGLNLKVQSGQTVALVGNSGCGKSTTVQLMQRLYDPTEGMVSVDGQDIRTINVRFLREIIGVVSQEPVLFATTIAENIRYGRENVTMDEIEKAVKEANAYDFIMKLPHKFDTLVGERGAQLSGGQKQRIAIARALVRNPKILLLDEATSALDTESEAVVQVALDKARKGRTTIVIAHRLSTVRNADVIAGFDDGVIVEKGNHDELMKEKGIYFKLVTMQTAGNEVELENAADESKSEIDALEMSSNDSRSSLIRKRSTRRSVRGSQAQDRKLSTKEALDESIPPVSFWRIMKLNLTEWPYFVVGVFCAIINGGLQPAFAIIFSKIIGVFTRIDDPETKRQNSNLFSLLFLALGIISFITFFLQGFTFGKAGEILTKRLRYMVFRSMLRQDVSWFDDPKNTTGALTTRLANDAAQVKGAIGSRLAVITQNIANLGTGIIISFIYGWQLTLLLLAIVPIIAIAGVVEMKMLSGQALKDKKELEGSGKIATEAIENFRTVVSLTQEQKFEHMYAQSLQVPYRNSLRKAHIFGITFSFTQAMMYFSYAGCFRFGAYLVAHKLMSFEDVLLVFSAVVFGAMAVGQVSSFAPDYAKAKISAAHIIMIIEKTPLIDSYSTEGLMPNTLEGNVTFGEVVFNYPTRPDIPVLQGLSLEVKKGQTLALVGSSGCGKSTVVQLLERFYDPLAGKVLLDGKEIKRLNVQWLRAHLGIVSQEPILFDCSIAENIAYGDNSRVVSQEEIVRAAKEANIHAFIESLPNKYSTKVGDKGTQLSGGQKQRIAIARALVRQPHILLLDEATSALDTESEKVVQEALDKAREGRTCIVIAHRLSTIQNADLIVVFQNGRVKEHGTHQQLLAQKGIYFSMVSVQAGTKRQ
# MDCK-II = test: Potentiation of SN-38-induced cytotoxicity in MDCK2 cells assessed as decrease in cell viability at 0.01 to 0.1 uM after 72 hrs by MTT assay; format: functional, cell-based; settings: Canis lupus familiaris; in short: as §1
# [7] = target: Multidrug resistance-associated protein 1 (Homo sapiens, UniProt P33527); test: Inhibition of ABCC1 in human H69AR cells at 10 uM incubated for 30 mins measured up to 3600 secs with time intervals of 60 secs by calcein accumulation assay; format: cell-based
# Sequence of Multidrug resistance-associated protein 1 (P33527 whole entry): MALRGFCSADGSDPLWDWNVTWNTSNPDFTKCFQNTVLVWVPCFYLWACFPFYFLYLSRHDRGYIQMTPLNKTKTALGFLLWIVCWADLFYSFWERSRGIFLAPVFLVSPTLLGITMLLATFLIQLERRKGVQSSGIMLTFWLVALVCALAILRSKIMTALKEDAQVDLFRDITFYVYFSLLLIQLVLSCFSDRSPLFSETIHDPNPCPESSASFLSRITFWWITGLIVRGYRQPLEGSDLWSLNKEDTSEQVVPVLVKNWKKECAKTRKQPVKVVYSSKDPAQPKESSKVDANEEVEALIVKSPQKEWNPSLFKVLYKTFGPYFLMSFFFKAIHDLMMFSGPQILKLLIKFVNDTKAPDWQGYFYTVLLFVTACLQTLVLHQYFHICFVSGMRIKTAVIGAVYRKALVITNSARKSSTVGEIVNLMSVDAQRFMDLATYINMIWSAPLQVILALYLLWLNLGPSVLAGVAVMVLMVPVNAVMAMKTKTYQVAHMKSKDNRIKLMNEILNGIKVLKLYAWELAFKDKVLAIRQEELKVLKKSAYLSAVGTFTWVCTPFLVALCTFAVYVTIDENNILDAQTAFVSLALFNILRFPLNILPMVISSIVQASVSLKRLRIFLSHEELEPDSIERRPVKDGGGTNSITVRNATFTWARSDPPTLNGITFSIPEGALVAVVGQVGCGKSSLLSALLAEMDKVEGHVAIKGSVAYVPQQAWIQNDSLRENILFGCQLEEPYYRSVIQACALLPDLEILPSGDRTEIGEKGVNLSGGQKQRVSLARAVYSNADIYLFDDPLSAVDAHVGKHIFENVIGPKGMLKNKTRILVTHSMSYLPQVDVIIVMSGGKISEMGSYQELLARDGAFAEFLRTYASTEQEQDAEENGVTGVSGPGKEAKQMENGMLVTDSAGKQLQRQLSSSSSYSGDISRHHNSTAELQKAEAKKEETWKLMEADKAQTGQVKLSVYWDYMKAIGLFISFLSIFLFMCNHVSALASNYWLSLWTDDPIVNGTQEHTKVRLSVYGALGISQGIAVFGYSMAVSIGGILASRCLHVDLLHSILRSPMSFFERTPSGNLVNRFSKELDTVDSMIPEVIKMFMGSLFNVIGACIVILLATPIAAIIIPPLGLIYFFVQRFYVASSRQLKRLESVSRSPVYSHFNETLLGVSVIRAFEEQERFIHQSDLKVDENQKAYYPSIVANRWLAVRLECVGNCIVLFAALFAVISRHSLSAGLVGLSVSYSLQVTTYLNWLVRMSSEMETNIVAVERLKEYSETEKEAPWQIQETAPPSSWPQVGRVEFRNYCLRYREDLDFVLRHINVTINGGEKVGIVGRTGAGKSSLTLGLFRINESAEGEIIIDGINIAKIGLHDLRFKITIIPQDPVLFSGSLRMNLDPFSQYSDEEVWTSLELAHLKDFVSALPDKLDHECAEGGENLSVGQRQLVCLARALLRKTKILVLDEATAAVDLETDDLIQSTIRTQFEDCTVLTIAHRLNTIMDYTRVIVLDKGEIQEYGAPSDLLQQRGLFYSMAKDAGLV
# In short: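 Calcein AM assay in ABCC1-overexpressing H69AR cells, about 30,000/well, 30 min preincubation with compound at 10 μM. Calcein AM (1.25 µM solution) added; fluorescence at ex 485/em 520 nm every 60 s up to 3600 s at 37 °C.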
# [8] = target: T1, Broad substrate specificity ATP-binding cassette transporter ABCG2; test: Inhibition of vanadate-sensitive ATPase activity of recombinant human ABCG2 expressed in baculovirus infected Sf9 cell membrane assessed as decrease in inorganic phosphate production at >1 uM after 20 mins by colorimetry; settings: sf9, 20 min; in short: as §3
# [9] = target: T1, Broad substrate specificity ATP-binding cassette transporter ABCG2; test: Non-competitive inhibition of human C-terminal GFP-tagged ABCG2 expressed in MDCK2 cells using pheophorbide A as substrate preincubated for 20 mins followed by substrate addition measured after 120 mins by Lineweaver-Burk plot analysis; format: cell-based; settings: mdck-ii, 2 h
# In short: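 Pheophorbide A accumulation in MDCK II BCRP cells with substrate at 0.2, 0.4, 0.5, 1.0, 1.5 and 2.0 μM. Inhibitor at 0, 0.031, 0.1, 0.18, 0.31 and 0.56 μM. Transport velocities analyzed by Lineweaver-Burk linearization; inhibition type assigned from changes in KM and Vmax.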
# [10] = target: T1, Broad substrate specificity ATP-binding cassette transporter ABCG2; test: Inhibition of human C-terminal GFP-tagged ABCG2 expressed in MDCK2 cells using pheophorbide A as substrate preincubated for 20 mins followed by substrate addition measured after 120 mins by flow cytometry; format: cell-based, MDCK-II
# In short: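 MDCK II BCRP cells, about 45,000/well in KHB, preincubated with compound for 20 min at 37 °C, 5% CO2. Pheophorbide A added (5 µM solution), then 120 min to steady state. Flow cytometry: excitation 488 nm, emission >670 nm (FL3); GFP in FL1. IC50 from 4-parameter logistic fit; duplicates.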
# ABCG2 = test: Therapeutic ratio of GI50 for MDCK2 cells expressing human C-terminal GFP-tagged ABCG2 to IC50 for human C-terminal GFP-tagged ABCG2 expressed in MDCK2 cells; format: ADME, cell-based; settings: dog, read-out: TI
# In short: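 Ratio of GI50 from a 72 h MTT assay in MDCK II BCRP cells to IC50 from the pheophorbide A assay in the same cells.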
# [11] = target: T2, ATP-dependent translocase ABCB1; test: Inhibition of ABCB1 mediated efflux in human MCF7/DX1 cells assessed as intracellular rhodamine-123 accumulation after 30 to 40 mins by flow cytometry; format: cell-based
compound,measurement,setting,value
COc1ccc(/C=C/C(=O)c2ccc(OC)c(OC)c2)cc1OC,IC50,[1],5.12 µM
COc1ccc(/C=C/C(=O)c2ccc(Nc3nc(-c4ccc(OC)c(OC)c4)nc4ccccc34)cc2)cc1OC,inhibition (INH),[2],Active
same,GI50 at 72 h,[3],92.9 µM
same,Activity,[4],Active
same,GI50 at 72 h,[5],132 µM
same,IC50,[6],14.9 µM
same,Activity,MDCK-II,Active
same,inhibition (INH),[7],Not Active
same,inhibition (INH),[8],Active
same,inhibition (INH),[9],Active
same,IC50,[10],0.19 µM
same,selectivity ratio,ABCG2,489
COc1ccc2c3c1O[C@H]1C[C@@H](OC(=O)CCCCCCCCC(=O)O[C@H]4C=C[C@@]56CN(C)CCc7ccc(OC)c(c75)O[C@H]6C4)C=C[C@@]31CN(C)CC2,IC50,[11],0.8 µM
